Source: ChEMBL document CHEMBL3046382, “Synthesis and insecticidal activities and SAR studies of novel benzoheterocyclic diacylhydrazine derivatives” (2009)
Converted amounts (≈) assume the structure as drawn.

What was measured:
Format in all cases: functional
[1] = tested on: Culicidae; assay: Toxicity against fourth-instar larvae of Culex pipiens pallens assessed as mortality at 0.5 mg/kg measured after 7 to 10 days
Summary of the method: (§1)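 For each concentration, 1 mL of dilution was added to 99 mL water and 20 fourth-instar larvae introduced. Percentage mortality assessed 7–10 days after treatment.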

[2] = tested on: Culicidae; assay: Toxicity against fourth-instar larvae of Culex pipiens pallens assessed as mortality at 1 mg/kg measured after 7 to 10 days; summary of the method: as §1
[3] = tested on: Ostrinia nubilalis; assay: Stomach toxicity in Ostrinia nubilalis (European corn borer) in compound treated corn leaves assessed as mortality measured after 4 days by leaf-dip method; settings: for LC50: Ostrinia nubilalis, 96 h
Summary of the method: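 Corn leaf disks (about 5 cm) dipped 3–5 s in test solution, air-dried, and placed singly in 7 cm glass vessels. Each disk given 10 third-instar larvae. Acetone-treated leaves as control, four replicates. Percentage mortality at 4 days; LC50 and LC95 derived.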

[4] = tested on: Helicoverpa armigera; assay: Contact toxicity in Helicoverpa armigera assessed as mortality at 1000 mg/L by topical application measured after 4 days […]
Summary of the method: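 Third-instar larvae; compounds in acetone at 1000 mg L⁻¹, 0.5 μL applied to the thoracic tergite by microapplicator. Larvae then returned to standard rearing conditions. Percentage mortality scored 4 days after treatment.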

[5] = tested on: Helicoverpa armigera; assay: Stomach toxicity in Helicoverpa armigera in compound treated corn leaves assessed as mortality at 1000 mg/L measured after 4 days by leaf-dip method
Summary of the method: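 Corn leaves dipped in acetone solution at 1000 mg L⁻¹ and air-dried. Each treated disk placed singly in a 24-hole box and given 10 third-instar larvae. Percentage mortality scored after 4 days.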

[6] = tested on: Plutella xylostella; assay: Contact toxicity in fourth-instar Plutella xylostella (diamondback moth) larva assessed as mortality measured after 72 hr by insect-dip method
Summary of the method: (§2)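 Fourth-instar larvae immersed for 5 min in acetone solutions diluted with water, five concentrations. Larvae then held at 25 ± 1 °C under standard rearing. Usually 30 insects per dose, each treatment in triplicate, water-only control. Mortality read at 48 and 72 h and LC50 derived.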

[7] = tested on: Plutella xylostella; assay: Contact toxicity in fourth-instar Plutella xylostella (diamondback moth) larva assessed as mortality measured after 48 hr by insect-dip method; summary of the method: as §2
[8] = tested on: Spodoptera exigua; assay: Contact toxicity in fourth-instar Spodoptera exigua assessed as mortality by topical application measured after 48 hr; settings: read-out: LD50 (the source's name)
Summary of the method: (§3)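 Topical application to fourth-instar larvae: 1.0 μL of acetone dilution at various concentrations placed on the thoracic tergite by automatic microapplicator. Larvae then returned to standard rearing. Acetone-only control, each treatment three times. Mortality calculated at 48 and 72 h and LC50 derived.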

[9] = tested on: Spodoptera exigua; assay: Contact toxicity in fourth-instar Spodoptera exigua assessed as mortality by topical application measured after 72 hr; settings: read-out: LD50 (the source's name); summary of the method: as §3
[10] = tested on: Spodoptera exigua; assay: Stomach toxicity in Spodoptera exigua in compound treated cabbage leaves assessed as mortality measured after 3 days by leaf-dip method; settings: 72 h
Summary of the method: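 Cabbage leaf disks (5 cm × 3 cm) dipped 3 s in test solution, air-dried, and placed singly in 80 cm³ boxes. Each disk given five third-instar larvae. Water- and acetone-treated leaves as controls, each treatment three times. Percentage mortality read at 3 days.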

[11] = tested on: Culicidae; assay: Toxicity against fourth-instar larvae of Culex pipiens pallens assessed as mortality at 2 mg/kg measured after 7 to 10 days; summary of the method: as §1
[12] = tested on: Mythimna separata; assay: Stomach toxicity in fourth-instar Mythimna separata (Oriental armyworm) larvae in compound treated corn leaves assessed as mortality at 2.5 mg/kg measured after 4 days; settings: 96 h
[13] = tested on: Mythimna separata; assay: Stomach toxicity in fourth-instar Mythimna separata (Oriental armyworm) larvae in compound treated corn leaves assessed as mortality at 5 mg/kg measured after 4 days; settings: 96 h
[14] = tested on: Mythimna separata; assay: Stomach toxicity in fourth-instar Mythimna separata (Oriental armyworm) larvae in compound treated corn leaves assessed as mortality at 10 mg/kg measured after 4 days; settings: 96 h
[15] = tested on: Mythimna separata; assay: Stomach toxicity in fourth-instar Mythimna separata (Oriental armyworm) larvae in compound treated corn leaves assessed as mortality at 25 mg/kg measured after 4 days; settings: 96 h
[16] = tested on: Mythimna separata; assay: Stomach toxicity in fourth-instar Mythimna separata (Oriental armyworm) larvae in compound treated corn leaves assessed as mortality at 50 mg/kg measured after 4 days; settings: 96 h
[17] = tested on: Mythimna separata; assay: Stomach toxicity in fourth-instar Mythimna separata (Oriental armyworm) larvae in compound treated corn leaves assessed as mortality at 100 mg/kg measured after 4 days; settings: 96 h
[18] = tested on: Mythimna separata; assay: Stomach toxicity in fourth-instar Mythimna separata(Oriental armyworm) larvae in compound treated corn leaves assessed as mortality at 200 mg/kg measured after 4 days; settings: 96 h

SMILES	mortality at 0.5 mg/kg [1]	mortality at 1 mg/kg [2]	LC95 [3]	LC50 [3]	Activity [4]	Activity [5]	LC50 [6]	LC50 [7]	LC50 [8]	LC50 [9]	LC50 [10]	mortality at 2 mg/kg [11]	mortality at 2.5 mg/kg [12]	mortality at 5 mg/kg [13]	mortality at 10 mg/kg [14]	mortality at 25 mg/kg [15]	mortality at 50 mg/kg [16]	mortality at 100 mg/kg [17]	mortality at 200 mg/kg [18]
Cc1cc(C)cc(C(=O)N(NC(=O)c2ccc3c(c2C)CC(C)O3)C(C)(C)C)c1 (stereo unspecified)	10%	10%	271.89 µg/mL (≈ 689 µM)	40.5 µg/mL (≈ 103 µM)	50%	70%	81.4 µg/mL (≈ 206 µM)	124 µg/mL (≈ 314 µM)	190 µg/mL (≈ 482 µM)	52.8 µg/mL (≈ 134 µM)	12.7 µg/mL (≈ 32.2 µM)	80%	20%	80%	95%	100%	100%	100%	100%
Cc1cc(C)cc(C(=O)N(NC(=O)c2ccc3c(c2Cl)CCCO3)C(C)(C)C)c1 [N'-TERT-BUTYL-N'-(3,5-DIMETHYLBENZOYL)-N-5-CHLORO-6-CHROMANECARBOHYDRAZIDE]			405.65 µg/mL (≈ 978 µM)	55.6 µg/mL (≈ 134 µM)	40%	80%	70.8 µg/mL (≈ 171 µM)	113 µg/mL (≈ 273 µM)	17.3 µg/mL (≈ 41.7 µM)	11.7 µg/mL (≈ 28.2 µM)	5.5 µg/mL (≈ 13.3 µM)								
Cc1cc(C)cc(C(=O)N(NC(=O)c2ccc3c(c2C)CCCO3)C(C)(C)C)c1 [CHROMAFENOZIDE]	10%	80%	139.25 µg/mL (≈ 353 µM)	18.6 µg/mL (≈ 47.2 µM)	60%	65%	123 µg/mL (≈ 312 µM)	236 µg/mL (≈ 598 µM)	29.8 µg/mL (≈ 75.5 µM)	14.9 µg/mL (≈ 37.8 µM)	6.3 µg/mL (≈ 16 µM)	100%	80%	100%	100%	100%	100%	100%	100%
Cc1cc(C)cc(C(=O)N(NC(=O)c2ccc3c(c2C)OC(C)C3)C(C)(C)C)c1 (stereo unspecified) [FUXIAN]	50%	100%	147.78 µg/mL (≈ 375 µM)	25.6 µg/mL (≈ 64.8 µM)	60%	60%	304 µg/mL (≈ 772 µM)	372 µg/mL (≈ 943 µM)	59.6 µg/mL (≈ 151 µM)	12.6 µg/mL (≈ 31.9 µM)	5 µg/mL (≈ 12.7 µM)	100%	95%	100%	100%	100%	100%	100%	100%
